# Results: ChEMBL document CHEMBL4706601, “The endocannabinoid system dual-target ligand N-cycloheptyl-1,2-dihydro-5-bromo-1-(4-fluorobenzyl)-6-methyl-2-oxo-pyridine-3-carboxamide improves disease severity in a mouse model of multiple sclerosis” (Eur J Med Chem, 2020)
# The source made the active and inactive calls. The rule behind the calls is not given here.
# Legend:
# [1] = target: Cannabinoid receptor 2 (Mus musculus) (UniProt P47936); assay: Agonist activity at CB2R in LPS induced mouse BV2 cells assessed as IL-6 secretion at 10 uM preincubated for 30 mins followed by LPS stimulation for 4 hrs by ELISA (reference value: 764.7 +/-22.9%); format: cell-based; conditions: BV-2, filed as agonist, time 270.0 min
# Summary of the method: (§1)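 BV-2 murine microglia grown in high-glucose DMEM with 10% FBS. Treatments in FBS-free medium: test agonist 10 μM for 30 min, then LPS 5 μg/ml for 4 h; SR144528 10 μM given 15 min before agonist. DMSO ≤0.1% final. Medium spun 10 min at 1000×g; IL-1β, IL-6, IL-10 quantified by ELISA; three independent experiments in duplicate.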
# [2] = target: Cannabinoid receptor 2 (Mus musculus) (UniProt P47936); assay: Agonist activity at CB2R in LPS induced mouse BV2 cells assessed as reduction in IL-6 secretion at 10 uM preincubated with CB2R antagonist, SR144528 for 15 mins followed by compound additon for 30 mins after LPS stimulation for 4 hrs by ELISA; format: cell-based; conditions: BV-2, time 270.0 min; summary of the method: as §1
# Mus musculus [3] = assay: (§2) Antinociceptive activity in orally dosed CD-1 albino mouse model of oxaliplatin-induced neuropathic pain assessed as decrease in pain-related behaviour treated on day 15 post oxaliplatin treatment and measured after 15 to 75 mins post dose by cold plate test; format: functional, organism-based; conditions: dose 5-50 mg/kg, time 15-75 min
# Summary of the method: (§3)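 Male CD-1 mice (22-25 g) given oxaliplatin 2.4 mg/kg i.p. in 5% glucose on days 1-2, 5-9, 12-14; tested day 15. Compound in 1% carboxymethylcellulose orally at 5, 10, 20, 50 mg/kg. Cold plate licking latency at 15, 30, 45, 60, 75 min post dose. Selective CB1R and CB2R antagonists co-tested. 16 mice per treatment across 2 sessions; one-way ANOVA with Bonferroni.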
# Mus musculus [4] = assay: as §2, with “in” for “in orally dosed”, “behaviour by measuring efficacy onset and time duration at 5 to 50 mg/kg, po” for “behaviour”; format: functional; conditions: dose 5-50 mg/kg; time 15-75 min; summary of the method: as §3
# [5] = target: Cannabinoid receptor 1 (Rattus norvegicus) (UniProt P20272); assay: Agonist activity at CB1R in Sprague-Dawley rat hippocampal synaptosomes assessed as inhibition of 4-AP evoked glutamate release at 10 uM preincubated for 8 mins followed by 4-AP addition in presence of 1 uM CB2R antagonist, SR144528 by HPLC analysis; format: subcellular; conditions: Hippocampus, filed as agonist
# Summary of the method: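 Rat (male Sprague Dawley, 200-250 g) hippocampal synaptosomes from Percoll gradient, superfused at 37 °C (0.5 ml/min); 4-AP 600 μM for 2 min. Compounds and antagonists (SR141716A, SR144528, 1 μM) added 8 min before 4-AP and kept during it; basal effects tested by 2-min exposure alone. Endogenous glutamate by HPLC as pmol/mg protein; overflow = stimulated minus basal in control chambers; n = 3–9, triplicate.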
# Mus musculus [6] = assay: Antiinflammatory activity in MOG (35 to 55 residues)/pertussis toxin-induced experimental autoimmune encephalomyelitis C57BL/6J mouse model assessed as improvement in disease severity at 10 mg/kg, ip dosed once daily for 20 days starting from day 10 to 16 post immunization and measured at day 5 to 9 post treatment; format: functional, organism-based; conditions: time 5-9 day
# Summary of the method: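 Active EAE in mice: 200 µg MOG35-55 in CFA (4 mg/ml M. tuberculosis) s.c. at hips and tail root, plus pertussis toxin 300 ng i.p. after immunization and 48 h later. Daily i.p. dosing (DMSO vehicle) for 20 days from each mouse's onset (day 10–16); onset = day 1. Daily clinical score; multiple t-tests with Holm-Sidak.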
# Mus musculus [7] = assay: as §2, with “in” for “in orally dosed”, “behaviour at 10 mg/kg, po pretreated with CB2R antagonist, SR144528 for 15 mins before compound addition” for “behaviour”; format: functional, organism-based; conditions: time 15-75 min; summary of the method: as §3
# [8] = target: Cannabinoid receptor 2 (Mus musculus) (UniProt P47936); assay: Agonist activity at CB2R in LPS induced mouse BV2 cells assessed as reduction in IL-1beta secretion at 10 uM preincubated with CB2R antagonist, SR144528 for 15 mins followed by compound additon for 30 mins after LPS stimulation for 4 hrs by ELISA; format: cell-based; conditions: BV-2, time 270.0 min; summary of the method: as §1
# Cannabinoid receptor 2 [9] = target: T1, Cannabinoid receptor 2 (Homo sapiens, UniProt P34972); assay: Competitive antagonist activity at human CB2R expressed in CHO cell membranes assessed as rightward shift of N-cycloheptyl-1,2-dihydro-5-bromo-1-(4-fluoro benzyl)-6-methyl-2-oxo-pyridine-3-carboxamide-induced GTPgammaS binding by measuring fold change in N-cycloheptyl-1,2-dihydro-5-bromo-1-(4-fluoro benzyl)-6-methyl-2-oxo-pyridine-3-carboxamide EC50 at 1000 nM preincubated with compound for 30 mins followed by GTPgammaS addition and measured after 90 mins by [35S]GTPgammaS assay; format: functional; conditions: Membrane, time 120.0 min
# Summary of the method: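 hCB2 CHO membranes in GTPγS buffer (10 μM GDP, 0.1 nM [35S]GTPγS, pH 7.4) pre-incubated 30 min with antagonist at 300 nM or 1 µM, then agonist or inverse agonist concentration series, 90 min at 30 °C. EC50 and Emax reported with 95% CI; Schild analysis; controls CP55,940 100 nM and AM630 1 μM; ≥3 experiments in triplicate.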
# Cannabinoid receptor 2 [10] = target: T1, Cannabinoid receptor 2; assay: (§4) Non-competitive antagonist activity at human CB2R expressed in CHO cell membranes assessed as N-cycloheptyl-1,2-dihydro-1-(4-fluorobenzyl)-6-methyl-2-oxo-5-phenyl-pyridine-3-carboxamide Emax at 1000 nM preincubated with compound for 30 mins followed by GTPgammaS addition and measured after 90 mins by [35S]GTPgammaS assay (reference value: -49.9%); format: functional; conditions: Membrane, filed as antagonist, time 120.0 min
# Summary of the method: (§5)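 hCB2 membranes from stably transfected CHO cells (10 µg) pre-incubated 30 min with antagonist, then an inverse-agonist concentration series added. Buffer: 50 mM Tris-HCl, 3 mM MgCl2, 0.2 mM EDTA, 100 mM NaCl, 0.5% fatty-acid-free BSA, pH 7.4, with 10 µM GDP and 0.1 nM [35S]GTPγS. Incubated 90 min at 30 °C, then filtered. Non-specific binding measured with 10 µM GTPγS. Emax given with 95% CI; at least 3 experiments, each in triplicate.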
# Cannabinoid receptor 2 [11] = target: T1, Cannabinoid receptor 2; assay: Competitive antagonist activity at human CB2R expressed in CHO cell membranes assessed as N-cycloheptyl-1,2-dihydro-5-bromo-1-(4-fluoro benzyl)-6-methyl-2-oxo-pyridine-3-carboxamide Emax at 100 nM preincubated with compound for 30 mins followed by GTPgammaS addition and measured after 90 mins by [35S]GTPgammaS assay (reference value: 210%); format: functional; conditions: Membrane, filed as antagonist, time 120.0 min
# Cannabinoid receptor 2 [12] = target: T1, Cannabinoid receptor 2; assay: as §4, with “300” for “1000”; format: functional; conditions: Membrane, filed as antagonist, time 120.0 min; summary of the method: as §5
# Cannabinoid receptor 2 [13] = target: T1, Cannabinoid receptor 2; assay: as §4, with “100” for “1000”; format: functional; conditions: Membrane, filed as antagonist, time 120.0 min; summary of the method: as §5
# Cannabinoid receptor 1 = Cannabinoid receptor 1 (Homo sapiens, UniProt P21554); assay: Antagonist activity at human CB1R expressed in CHO cell membranes preincubated for 30 mins followed by GTPgammaS addition and measured after 90 mins by [35S]GTPgammaS assay; format: functional, Membrane
# Summary of the method: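 In-house CHO membranes expressing hCB1 or hCB2 (10 µg) in 50 mM Tris-HCl, 3 mM MgCl2, 0.2 mM EDTA, 100 mM NaCl, 0.5% fatty-acid-free BSA, pH 7.4, with 10 μM GDP and 0.1 nM [35S]GTPγS. Incubated 90 min at 30 °C; antagonist pre-incubated 30 min. Nonspecific binding with 10 μM GTPγS; bound label by filtration and counting; ≥3 experiments in triplicate.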
# T1 sequence (P34972 whole entry): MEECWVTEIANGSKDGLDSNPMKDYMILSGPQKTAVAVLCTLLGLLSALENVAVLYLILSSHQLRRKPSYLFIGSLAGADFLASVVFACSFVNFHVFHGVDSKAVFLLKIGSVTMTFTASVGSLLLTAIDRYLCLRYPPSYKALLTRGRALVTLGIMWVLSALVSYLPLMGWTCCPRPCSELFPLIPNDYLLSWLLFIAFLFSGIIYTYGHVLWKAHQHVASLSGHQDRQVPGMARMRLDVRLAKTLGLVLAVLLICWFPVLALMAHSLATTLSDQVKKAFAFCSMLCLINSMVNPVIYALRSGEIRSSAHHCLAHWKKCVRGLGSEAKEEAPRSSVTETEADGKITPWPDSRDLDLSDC
# Sequence of Cannabinoid receptor 2 (Mus musculus) (P47936 whole entry): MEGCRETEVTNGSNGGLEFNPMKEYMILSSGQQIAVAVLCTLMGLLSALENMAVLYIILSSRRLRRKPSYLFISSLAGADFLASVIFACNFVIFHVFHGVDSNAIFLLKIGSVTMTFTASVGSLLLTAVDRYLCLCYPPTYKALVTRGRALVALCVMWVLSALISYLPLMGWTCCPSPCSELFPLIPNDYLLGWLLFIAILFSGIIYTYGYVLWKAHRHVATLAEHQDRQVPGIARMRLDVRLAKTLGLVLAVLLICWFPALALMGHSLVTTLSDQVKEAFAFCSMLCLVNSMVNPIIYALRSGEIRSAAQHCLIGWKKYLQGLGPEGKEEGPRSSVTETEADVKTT
# Sequence of Cannabinoid receptor 1 (Rattus norvegicus) (P20272 whole entry, the tested form may be a part): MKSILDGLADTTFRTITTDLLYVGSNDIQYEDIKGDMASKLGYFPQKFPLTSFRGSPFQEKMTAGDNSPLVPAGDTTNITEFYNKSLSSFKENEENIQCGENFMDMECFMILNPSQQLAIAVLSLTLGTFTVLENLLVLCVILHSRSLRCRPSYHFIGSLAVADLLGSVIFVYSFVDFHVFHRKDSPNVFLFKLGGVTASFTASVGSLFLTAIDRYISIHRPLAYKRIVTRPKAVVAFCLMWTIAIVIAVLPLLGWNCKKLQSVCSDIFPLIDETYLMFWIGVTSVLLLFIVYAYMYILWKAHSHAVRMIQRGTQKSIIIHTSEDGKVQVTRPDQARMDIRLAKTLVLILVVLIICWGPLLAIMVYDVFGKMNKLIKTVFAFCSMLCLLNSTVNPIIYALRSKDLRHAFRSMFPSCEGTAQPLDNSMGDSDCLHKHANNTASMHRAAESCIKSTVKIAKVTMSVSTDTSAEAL
# Sequence of Cannabinoid receptor 1 (P21554 whole entry): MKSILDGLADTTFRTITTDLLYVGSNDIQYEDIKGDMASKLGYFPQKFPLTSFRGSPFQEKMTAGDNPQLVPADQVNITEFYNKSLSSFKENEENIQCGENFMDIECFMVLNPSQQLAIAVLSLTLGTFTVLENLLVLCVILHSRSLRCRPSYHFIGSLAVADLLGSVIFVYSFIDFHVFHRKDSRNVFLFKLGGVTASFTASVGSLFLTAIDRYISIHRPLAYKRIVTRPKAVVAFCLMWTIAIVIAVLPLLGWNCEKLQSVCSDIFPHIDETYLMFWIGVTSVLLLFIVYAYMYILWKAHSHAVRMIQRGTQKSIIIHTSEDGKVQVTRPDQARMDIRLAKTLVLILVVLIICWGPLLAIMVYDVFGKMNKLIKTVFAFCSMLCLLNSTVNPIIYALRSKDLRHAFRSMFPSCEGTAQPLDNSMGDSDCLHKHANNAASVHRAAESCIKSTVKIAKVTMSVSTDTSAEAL
smiles,measurement,setting,value
Cc1c(Br)cc(C(=O)NC2CCCCCC2)c(=O)n1Cc1ccc(F)cc1,Activity,[1],27.8%
same,Activity,[2],inactive
same,Activity,Mus musculus [3],Dose-dependent effect
same,Time,Mus musculus [4],15 min
same,Activity,[5],Active
same,Activity,Mus musculus [6],inactive
same,Activity,Mus musculus [7],inactive
same,Activity,[8],inactive
COc1ccc(-c2cc(C(=O)NC3CCCCCC3)c(=O)n(Cc3ccc(F)cc3)c2C)cc1,fold change (FC),Cannabinoid receptor 2 [9],70
same,Emax,Cannabinoid receptor 2 [10],-24.9%
same,Emax,Cannabinoid receptor 2 [11],219%
same,Emax,Cannabinoid receptor 2 [12],-28.6%
same,Emax,Cannabinoid receptor 2 [13],-36.3%
same,EC50,Cannabinoid receptor 1,270 nM
